Source: PMC10246735 (European journal of medicinal chemistry, 2023)

What was measured:
[1] = tested on: PC3 (AR−) androgen-insensitive human prostate adenocarcinoma cells; assay: MTT antiproliferative activity assay on PC3 cells; format: cell-based; settings: 48 h, read-out: IC50 (concentration of drug inhibiting cell growth by 50%), PC3 (AR−)
[2] = tested on: LNCaP (AR+) androgen-sensitive human prostate adenocarcinoma cells; assay: MTT antiproliferative activity assay on LNCaP cells; format: cell-based
recombinant CYP3A4 = recombinant CYP3A4 (Homo sapiens, UniProt P08684); assay: Equilibrium spectral titration of recombinant CYP3A4; format: binding; settings: for high spin content: estimated at the end of equilibrium titrations relative to azamulin-bound CYP3A4 (100% high-spin conversion); for Kd: read-out: S50, ligand concentration at half-saturation (equivalent to Kd), 0.1 M phosphate buffer, pH 7.4; for Kd / nH, Hill coefficient: sigmoidal fittings to titration plots, mean of three ± SD
Summary of the method: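 Codon-optimized full-length human CYP3A4 (1.5–2 μM) in 0.1 M phosphate buffer, pH 7.4, with 20% glycerol and 1 mM dithiothreitol, at ambient temperature. DMSO-dissolved ligand added in small aliquots (final solvent <2%). Titration plots were built from difference absorbance spectra. Sigmoidal fits gave S50 (half-saturation ligand concentration, equivalent to Kd) and Hill coefficient; hyperbolic fits gave Kd.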

recombinant CYP3A4, sequence (P08684 whole entry): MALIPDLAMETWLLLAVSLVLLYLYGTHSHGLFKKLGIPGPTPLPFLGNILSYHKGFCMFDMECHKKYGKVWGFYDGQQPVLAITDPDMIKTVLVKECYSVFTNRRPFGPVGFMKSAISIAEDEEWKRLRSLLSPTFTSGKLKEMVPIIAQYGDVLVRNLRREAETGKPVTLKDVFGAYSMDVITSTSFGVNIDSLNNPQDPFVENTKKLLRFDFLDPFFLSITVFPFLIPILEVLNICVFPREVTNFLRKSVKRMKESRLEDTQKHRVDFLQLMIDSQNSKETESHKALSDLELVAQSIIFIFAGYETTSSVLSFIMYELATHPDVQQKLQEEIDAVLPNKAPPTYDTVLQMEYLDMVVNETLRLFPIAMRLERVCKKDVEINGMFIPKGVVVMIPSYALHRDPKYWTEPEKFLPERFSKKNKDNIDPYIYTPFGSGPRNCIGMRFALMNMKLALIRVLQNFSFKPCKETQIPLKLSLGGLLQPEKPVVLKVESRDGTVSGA

Row | SMILES | high spin content (recombinant CYP3A4) [%] | Kd (recombinant CYP3A4) [µM] | nH, Hill coefficient (recombinant CYP3A4) | other results
1 | CC(=O)O[C@]1(C(C)=O)CC[C@H]2[C@@H]3C=C(Cl)C4=CC(=O)[C@@H]5C[C@@H]5[C@]4(C)[C@H]3CC[C@@]21C [CPA, cyproterone acetate, reference compound] | – | – | – | IC50 [1]: 84.3 µM; IC50 ([2]; Homo sapiens, LNCaP/AR, 48 h, read-out: IC50 (concentration of drug inhibiting cell growth by 50%), LNCaP (AR+)): 40.7 µM
2 | C=CC[C@]1(O)CC[C@H]2[C@@H]3CCC4=CC(=O)CC[C@]4(C)[C@H]3CC[C@@]21C [Compound 10, 17α-allyl-androst-4-en-3-one-17β-ol] | 70 ± 2 | 22 ± 4 | 1.52 ± 0.02 | –
3 | C[C@]12CCC(=O)C=C1CC[C@@H]1[C@@H]2CC[C@@]2(C)[C@H]1CC[C@@]2(O)C/C=C/C[C@]1(O)CC[C@H]2[C@@H]3CCC4=CC(=O)CC[C@]4(C)[C@H]3CC[C@@]21C [Compound 11, ((E)-17,17’-(but-2-ene-1,4-diyl))bis(androst-4-en-3-one-17β-ol)] | 92 ± 4 | – | – | fold more potent than the reference drug CPA ([2]; LNCaP (AR+) cells, ratio of IC50): ~ 3.5 times; fold more potent on AR+ LNCaP than AR− PC3 cells ([2]; ratio of IC50 PC3 / LNCaP): ~ 3.7 times; fold higher affinity for CYP3A4 compared to 15 (recombinant CYP3A4; ratio of Kd): 40 fold
4 | C=CC[C@]1(O)CC[C@H]2[C@@H]3CC[C@H]4CC(=O)CC[C@]4(C)[C@H]3CC[C@@]21C [Compound 14, 17α-allyl-androst-3-one-17β-ol] | 71 ± 3 | 17 ± 2 | 1.76 ± 0.06 | –
5 | C[C@]12CCC(=O)C[C@@H]1CC[C@@H]1[C@@H]2CC[C@@]2(C)[C@H]1CC[C@@]2(O)C/C=C/C[C@]1(O)CC[C@H]2[C@@H]3CC[C@H]4CC(=O)CC[C@]4(C)[C@H]3CC[C@@]21C [Compound 15, ((E)-17,17’-(but-2-ene-1,4-diyl))bis(androst-3-one-17β-ol)] | 33 ± 3 | – | – | –
